Reference: ChEMBL document CHEMBL1123183, “Synthesis and antiviral properties of 5-(2-substituted vinyl)-6-aza-2'-deoxyuridines” (1986)
≈ marks a conversion by molar mass, not a printed value.

Columns and labels:
Assay type in all cases: functional
Details in all cases: Chlorocebus sabaeus, read-out: ID50 (the source's name)
Vero [1] = assay: In vitro antiviral activity against HSV-1(strain HFEM) in Vero cells
Procedure, shortened: (§1)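 Plaque reduction in confluent Vero monolayers infected with 30-40 PFU of HSV-1 (strain HFEM) or HSV-2 (strain 196), then 1 h at 37 °C. Overlay of maintenance medium with 0.75% carboxymethylcellulose and a range of compound concentrations, then 2 days at 37 °C. Cells fixed and stained, plaques counted. ID50 is the concentration giving 50% plaque inhibition.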

Vero [2] = assay: In vitro antiviral activity against HSV-2(strain 196) in Vero cells; procedure, shortened: as §1
Vero [3] = assay: Cytotoxicity was measured by determining the incorporation of [methyl-3H]thymidine into DNA of Vero cells
Procedure, shortened: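 Subconfluent Vero monolayers overlaid with maintenance medium holding 1 μCi/mL [methyl-3H]thymidine plus a range of nucleoside concentrations. Incubated 18 h at 37 °C. DNA synthesis read as label in acid-precipitable material. ID50 is the concentration giving 50% reduction of thymidine incorporation.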

## O=c1[nH]c(=O)n(C2C[C@@H](O)[C@@H](CO)O2)nc1-c1ccoc1 (stereo partly drawn)
Vero [1]
  IC50: 42 µg/mL (≈ 142 µM)
Vero [2]
  IC50: 39 µg/mL (≈ 132 µM)
Vero [3]
  IC50: 45 µg/mL (≈ 152 µM)

## O=c1[nH]c(=O)n(C2C[C@@H](O)[C@@H](CO)O2)nc1C=C(Br)Br (stereo partly drawn)
Vero [1]
  IC50: 100 µg/mL (≈ 242 µM)
Vero [2]
  IC50: 100 µg/mL (≈ 242 µM)
Vero [3]
  IC50: > 500 µg/mL

## COC(=O)/C=C/c1nn(C2C[C@@H](O)[C@@H](CO)O2)c(=O)[nH]c1=O (stereo partly drawn)
Vero [1]
  IC50: > 500 µg/mL
Vero [3]
  IC50: > 500 µg/mL

## O=c1[nH]c(=O)n(C2C[C@@H](O)[C@@H](CO)O2)nc1CC(F)(F)F (stereo partly drawn)
Vero [1]
  IC50: > 250 µg/mL
Vero [2]
  IC50: > 250 µg/mL
Vero [3]
  IC50: > 500 µg/mL

## CS/C=C/c1nn(C2C[C@@H](O)[C@@H](CO)O2)c(=O)[nH]c1=O (stereo partly drawn)
Vero [1]
  IC50: > 250 µg/mL
Vero [2]
  IC50: > 250 µg/mL
Vero [3]
  IC50: 420 µg/mL (≈ 1390 µM)

## O=C(O)/C=C/c1nn(C2C[C@@H](O)[C@@H](CO)O2)c(=O)[nH]c1=O (stereo partly drawn)
Vero [1]
  IC50: > 250 µg/mL
Vero [3]
  IC50: > 500 µg/mL

## O=c1[nH]c(=O)n(C2C[C@@H](O)[C@@H](CO)O2)nc1/C=C/Cl (stereo partly drawn)
Vero [1]
  IC50: 20 µg/mL (≈ 69 µM)
Vero [2]
  IC50: 215 µg/mL (≈ 742 µM)
Vero [3]
  IC50: > 500 µg/mL

## O=c1[nH]c(=O)n(C2C[C@@H](O)[C@@H](CO)O2)nc1/C=C/Br (stereo partly drawn)
Vero [1]
  IC50: 8 µg/mL (≈ 23.9 µM)
Vero [2]
  IC50: 190 µg/mL (≈ 569 µM)
Vero [3]
  IC50: 355 µg/mL (≈ 1060 µM)

## O=Cc1nn(C2C[C@@H](O)[C@@H](CO)O2)c(=O)[nH]c1=O (stereo partly drawn)
Vero [1]
  IC50: > 500 µg/mL
Vero [3]
  IC50: 180 µg/mL (≈ 700 µM)

## COC(F)(F)Cc1nn(C2C[C@@H](O)[C@@H](CO)O2)c(=O)[nH]c1=O (stereo partly drawn)
Vero [1]
  IC50: 82 µg/mL (≈ 254 µM)
Vero [2]
  IC50: > 250 µg/mL
Vero [3]
  IC50: > 500 µg/mL

## O=c1[nH]c(=O)n(C2C[C@@H](O)[C@@H](CO)O2)nc1/C=C(\F)Br (stereo partly drawn)
Vero [1]
  IC50: > 250 µg/mL
Vero [2]
  IC50: > 250 µg/mL
Vero [3]
  IC50: > 500 µg/mL

## O=c1[nH]c(=O)n([C@H]2C[C@H](O)[C@@H](CO)O2)cc1/C=C/Br [BRIVUDINE]
Vero [1]
  IC50: 0.015 µg/mL (≈ 0.045 µM)
Vero [2]
  IC50: 1.6 µg/mL (≈ 4.8 µM)
Vero [3]
  IC50: 50 µg/mL (≈ 150 µM)
